The list is not random: actives were taken first. Their share in the collection is about 2.8%.
Rad51 HR inh: human RAD51 strand exchange inhibitors, primary screen, biochemical, fluorescence | DNA repair protein RAD51 homolog 1 (Homo sapiens), Q06609 | hRad51 DNA strand exchange, fluorescence dequenching | inhibition, % at 10 µM | 200,000 compounds, 0.085% hits | AID 1385, 2008;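 active = inhibition above 40% at the single screening dose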;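 note: 0% = DMSO control wells and 100% = blanks with heterologous ssDNA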
Target sequence (Q06609 whole entry, looked up): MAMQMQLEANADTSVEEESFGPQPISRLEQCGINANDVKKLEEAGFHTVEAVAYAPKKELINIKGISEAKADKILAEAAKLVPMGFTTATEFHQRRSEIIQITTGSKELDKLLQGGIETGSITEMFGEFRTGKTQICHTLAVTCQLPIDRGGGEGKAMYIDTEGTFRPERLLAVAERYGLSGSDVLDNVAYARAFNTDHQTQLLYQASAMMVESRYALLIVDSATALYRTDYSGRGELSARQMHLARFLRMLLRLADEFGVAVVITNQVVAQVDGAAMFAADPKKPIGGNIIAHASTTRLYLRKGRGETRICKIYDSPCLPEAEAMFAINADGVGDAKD
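material = hRad51 filaments on single-stranded DNA | timing = filaments 15 min 37 °C, then compound 30 min | signal = FRET fluorescence dequenching, excitation 485 nm, emission 520 nm | benchmarks = control wells and blank wells on each plate | evaluation = percent inhibition relative to plate controls and blanks | compound = 10 µM final, single point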
NPY-Y2 PAM-ag: NPY-Y2 potentiators or agonists, primary screen, cell-based; cells expressing NPY-Y2, potentiator/agonist read-out; activation, % at 3.6 µM; Neuropeptide Y receptor type 2 (Homo sapiens), P49146; 220,000 compounds, 0.45% hits; in the data active = activation above about 27%;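 note: cells stimulated with NPY near EC25 plus isoproterenol at EC100; 0% = vehicle plus submaximal agonist and 100% = vehicle plus saturating agonist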
NPY-Y1 PAM-ag: NPY-Y1 receptor potentiators or agonists, primary screen, cell-based | NPY-Y1 expressing cells, potentiator/agonist activation | Neuropeptide Y receptor type 1 (Homo sapiens), P25929 | 220,000 compounds, 0.37% hits | activation, % at 3.6 µM; in the data active = activation above about 33%, passing the limit was not always enough;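 note: cells stimulated with NPY at EC10 then isoproterenol at EC100; 0% = low agonist plus stimulus and 100% = saturating agonist plus stimulus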
Target sequence (P25929 whole entry, looked up): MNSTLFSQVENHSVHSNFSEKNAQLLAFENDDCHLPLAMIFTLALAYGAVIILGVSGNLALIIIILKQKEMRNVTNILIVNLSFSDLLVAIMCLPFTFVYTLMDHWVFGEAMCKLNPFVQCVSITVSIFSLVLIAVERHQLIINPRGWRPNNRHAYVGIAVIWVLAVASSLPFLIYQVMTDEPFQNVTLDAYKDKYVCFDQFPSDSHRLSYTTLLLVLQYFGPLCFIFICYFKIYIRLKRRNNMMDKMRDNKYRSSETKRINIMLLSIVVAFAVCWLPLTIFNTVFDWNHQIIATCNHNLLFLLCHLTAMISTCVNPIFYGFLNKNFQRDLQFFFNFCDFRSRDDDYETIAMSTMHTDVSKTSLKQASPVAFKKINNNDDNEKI
NPY Y2 blocker: NPY-Y2 receptor antagonists, primary screen, cell-based; Neuropeptide Y receptor type 2 (Homo sapiens), P49146; NPY-Y2 expressing cells, antagonist mode; inhibition, % at 2.7 µM; 140,000 compounds, 0.99% hits; in the data active = inhibition above about 17%;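 note: 0% = vehicle with agonist challenge and 100% = reference antagonist with challenge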
NPY Y1 blocker: NPY-Y1 receptor antagonists, primary screen, cell-based | Neuropeptide Y receptor type 1 (Homo sapiens), P25929 | 200,000 compounds, 1% hits | inhibition, % at 3.6 µM | HEK293-CNG Y1 cells, membrane potential fluorescence; NPY at EC95, then isoproterenol;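 active = inhibition above the campaign mean inhibition of all tested compounds plus 3 SD, cut at about 20% in these data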;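 note: 0% = DMSO wells given NPY plus isoproterenol and 100% = isoproterenol alone without NPY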
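Test system – HEK293 Y1/CNG channel cell line · Also added – NPY agonist 25 nM, then isoproterenol 1 µM plus Ro 20-1724 25 µM · Compound dosing – one concentration, 3.6 µM, in 0.4% DMSO · Schedule – compound incubation 1 h at room temperature, readout 45 min post-stimulation · Technique – fluorescence, membrane potential probe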
Measles CPE: compounds protecting cells from measles virus cytopathic effect, primary screen, measles RdRp inhibitor project, single point, MLSMR library, absorbance. Measles virus-infected cells, CPE protection. protection (pct of control), % at 4 µM. 140,000 compounds, 1.5% hits. AID 841, 2007; in the data active = protection mostly above about 24%, no sharp cut-off; inactive = mostly below about 26%
Active calls of the source: *; · = not tested or not shown.

SMILES	Rad51 HR inh	NPY-Y2 PAM-ag	NPY-Y1 PAM-ag	NPY Y2 blocker	NPY Y1 blocker	Measles CPE
CC(=O)c1c(C)[nH]c(C(=O)NCc2cccc(Cl)c2)c1C	-6.2	-2.6	8.9	·	-1.5	·
O=c1ccccn1CCOc1ccccc1Cl	-1.6	-11.6	17.4	1.2	-0.2	7.4
N#Cc1ccccc1NC(=O)CSc1nnc(-c2ccccc2O)n1-c1ccccc1	1.6	-2.7	-3.4	-2.0	2.8	16.8*
C/C(=N\NC(=O)c1cc(-c2ccc(C)s2)[nH]n1)c1ccco1	3.9	-2.7	14.2	4.8	11.8	25.9
COc1cc2c(cc1NC(=S)NC(=O)/C=C/c1ccc(OC)c(OC)c1)oc1ccccc12	-0.4	1.5	5.2	0.8	5.7	53.4*
Cc1cc[n+](CC(=O)Nc2cc(C(F)(F)F)ccc2Cl)cc1	-0.4	-8.7	-1.8	-1.4	1.9	21.1
C=CCOc1ccc2ccccc2c1CNCCCN1CCOCC1	·	-18.4	-19.5	20.1*	20.8*	23.9
COC(=O)Cc1c[nH]c2cccc(OCC(O)CN(Cc3ccc([N+](=O)[O-])cc3)C(C)(C)C)c12 (centres undefined)	1.8	102.6*	106.7*	4.2	-15.4	3.3
N#Cc1nc(COc2ccccc2)oc1N1CCN(Cc2ccccc2)CC1	-3.6	-14.8	-23.7	27.6*	20.9*	2.2
Clc1ccc(NC2=NCCCCC2)cc1	4.8	9.8	7.0	0.6	45.7*	5.9
O=C(O)c1cc(-c2ccc(Cl)cc2)n[nH]1	0.6	3.0	6.4	0.9	-3.5	35.4*
Cc1ccc2nc(-c3cccnc3)c(Nc3ccccc3C)n2c1	6.6	41.2*	46.1*	·	-5.8	·
Cn1c(CSc2nc3ccccc3s2)n[nH]c1=S	-3.2	-20.6	-31.1	7.5	12.5	1.2
Cc1cc(C)cc(NC(=O)Cn2c(-c3ccccc3Cl)nc3ccccc32)c1	-6.0	6.0	1.0	7.1	11.7	35.0*
Cc1ccc(C(=O)Nc2cc(Cl)ccc2N2CCCCC2)s1	·	-22.9	-54.5	12.9	10.3	4.4
CC1=C(C(=O)OC(C)C)C(c2cccs2)NC(=S)N1 (centres undefined)	2.4	2.3	-25.9	-0.1	7.4	14.2
O=C(OCCN(C1=NS(=O)(=O)c2ccccc21)c1ccccc1Cl)c1ccc(Cl)cc1	0.5	-2.4	-28.7	12.5	13.3	4.5
COc1ccc(C(=O)/C=C/Nc2ccc(S(=O)(=O)Nc3onc(C)c3C)cc2)cc1	-5.2	-7.1	0.7	2.4	-3.5	42.6*
CCN(CC)S(=O)(=O)c1ccc2c(c1)nc(CCC(=O)Nc1ccccc1Cc1ccccc1)n2CC	1.3	-3.8	5.1	2.5	-5.9	8.4
CCCCCOCC1CC(C/C(C)=N/Nc2nc(-c3ccccc3)cs2)C(=O)O1 (centres undefined)	62.3*	2.7	14.2	2.6	-2.4	7.3
Cc1ccc(CN(C)C(=O)c2cc(COc3ccc(F)cc3Cl)on2)o1	0.5	-18.4	-12.6	·	20.2*	·
O=C(Nc1ccccc1)NC1CCCc2ccccc21 (centres undefined)	10.9	0.8	-4.8	·	0.8	·
Cc1cccc2cc(C#N)c(NCCCNS(=O)(=O)c3ccc(Cl)cc3)nc12	-2.9	1.9	26.7	·	·	·
CCCOC(=O)Nc1ccc(S(=O)(=O)Nc2ncccn2)cc1	3.1	-3.1	0.3	·	·	·
NC(=O)CC1(CC(=O)O)CCCCC1	10.2	-8.1	-8.8	5.4	5.3	68.0*
SMILES	Rad51 HR inh	NPY-Y2 PAM-ag	NPY-Y1 PAM-ag	NPY Y2 blocker	NPY Y1 blocker	Measles CPE
O=C(Nc1nc(-c2ccc(Cl)s2)cs1)c1ccco1	3.0	-15.0	-21.3	·	-4.7	·
O=C(CN1c2ccccc2Sc2ccccc21)NNC(=O)Nc1ccc(Cl)cc1	10.7	56.7*	61.0*	·	·	·
COc1ccc(C)cc1NC(=O)COC(=O)C1CCN(C(=O)c2ccc(Cl)cc2)CC1	14.3	89.6*	86.2*	·	-5.1	·
COc1cccc(S(=O)(=O)NCc2ccc(C(=O)Nc3ccc(Cl)c(Cl)c3)cc2)c1	1.9	23.4	44.0*	0.8	-11.9	11.3
COc1ccccc1NC(=O)C1CCCN(c2nc(C)cc(C)n2)C1 (centres undefined)	8.0	-25.2	-31.7	4.3	7.3	33.3*
CCCCn1c(SCc2nc3ccccc3s2)nc2cc(S(N)(=O)=O)ccc21	-6.8	-2.4	-13.9	7.2	0.5	39.8*
COc1ccccc1NC(=O)COc1ccc(Br)cc1CO	0.3	1.5	0.3	6.2	11.7	5.9
COC(=O)C1=NN(c2ccccc2)C2(S1)SC(C(C)=O)=C(C)N2c1ccccc1 (centres undefined)	-5.5	-4.0	1.0	6.1	2.1	10.2
CC(C)(C)C(=O)CC1(O)C(=O)N(Cc2ccccc2)c2ccccc21 (centres undefined)	6.9	1.3	-5.6	2.6	1.9	7.2
O=C(CCCC(=O)N(CC(=O)NC1CCCC1)C1CCCC1)Nc1ccccn1	4.9	-10.1	-23.0	-0.1	3.7	69.7*
CC1Cc2nc(SCC(=O)Nc3ccc(F)cc3F)n(C)c(=O)c2S1 (centres undefined)	-5.1	-0.3	-11.4	5.7	8.5	41.2*
CCN(CC)CCCNc1oc(-c2ccc(OC)c(OC)c2)nc1C#N	-3.7	-9.3	-11.7	1.3	2.9	44.6*
COc1ccc(-c2nc(C#N)c(NCc3ccc(C)cc3)o2)cc1OC	4.9	-7.4	-39.2	26.8*	13.9	8.8
Clc1ccc2nc(CSCc3ccccc3)cn2c1	5.5	-12.4	3.2	·	4.6	·
O=S(=O)(NC1CC1)c1ccc(S(=O)(=O)N2CCc3ccccc32)cc1	4.5	10.7	15.5	-1.1	-3.4	44.1*
Nc1ccc(C(=O)OCC(=O)N2c3ccccc3Sc3ccccc32)cc1[N+](=O)[O-]	-42.6	1.5	1.0	1.2	7.3	33.2*
O=C(Nc1nc2ccccc2n1CCOc1ccc(Cl)cc1)c1ccco1	2.3	-90.5	-101.7	31.4*	24.1*	40.0*
Cn1cccc1/C=N/NC(=O)c1ccco1	9.5	-5.9	1.6	·	0.9	·
Cc1ccc(Cl)cc1NC(=O)CCN1C(=O)C2C3CCC(C3)C2C1=O (centres undefined)	-2.2	-5.4	1.8	·	-3.6	·
COC(=O)CCC(=O)COc1ccccc1C#N	1.7	-3.0	-28.9	1.5	-4.1	40.5*
COc1ccc(-c2csc(Nc3ccc(C)cn3)n2)cc1OC	0.7	-1.8	-2.9	·	-3.8	·
Cc1ccc(CNc2oc(-c3ccco3)nc2C#N)cc1	·	-10.9	-31.5	4.3	1.4	44.1

Compound activity (PubChem BioAssay)
